Screens deposited in PubChem by several laboratories.
Rows were chosen to be rich in hits. Some 2.5% of all compounds tested hit in one or more screens of this group.
TRPC6 activator = mouse TRPC6 channel activation; B-score at 10 µM; Q61143; AID 2550; actives 0.13% (n = 310,000); HEK293-TRPC6 membrane potential dye fluorescence; active compounds read high;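 active = B-score of the integrated fluorescence ratio above library mean plus 3 SD, and starting fluorescence ratio within library mean plus 5 SD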;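 also: higher score means more depolarization so channel activation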
TRPC4 agonist = activators of mouse TRPC4 channel | Q9QUQ5 | HEK293 TRPC4beta/mu-opioid, Fluo4 calcium fluorescence; active compounds read high | B-score at 10 µM | actives 0.49% (n = 310,000) | AID 2237;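 active = B-score above 5 SD of library B-scores, and initial fluorescence ratio not above library mean plus 5 SD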;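 also: positive B-score marks a calcium rise read as TRPC4 activation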
Target sequence (Q9QUQ5 whole entry, looked up): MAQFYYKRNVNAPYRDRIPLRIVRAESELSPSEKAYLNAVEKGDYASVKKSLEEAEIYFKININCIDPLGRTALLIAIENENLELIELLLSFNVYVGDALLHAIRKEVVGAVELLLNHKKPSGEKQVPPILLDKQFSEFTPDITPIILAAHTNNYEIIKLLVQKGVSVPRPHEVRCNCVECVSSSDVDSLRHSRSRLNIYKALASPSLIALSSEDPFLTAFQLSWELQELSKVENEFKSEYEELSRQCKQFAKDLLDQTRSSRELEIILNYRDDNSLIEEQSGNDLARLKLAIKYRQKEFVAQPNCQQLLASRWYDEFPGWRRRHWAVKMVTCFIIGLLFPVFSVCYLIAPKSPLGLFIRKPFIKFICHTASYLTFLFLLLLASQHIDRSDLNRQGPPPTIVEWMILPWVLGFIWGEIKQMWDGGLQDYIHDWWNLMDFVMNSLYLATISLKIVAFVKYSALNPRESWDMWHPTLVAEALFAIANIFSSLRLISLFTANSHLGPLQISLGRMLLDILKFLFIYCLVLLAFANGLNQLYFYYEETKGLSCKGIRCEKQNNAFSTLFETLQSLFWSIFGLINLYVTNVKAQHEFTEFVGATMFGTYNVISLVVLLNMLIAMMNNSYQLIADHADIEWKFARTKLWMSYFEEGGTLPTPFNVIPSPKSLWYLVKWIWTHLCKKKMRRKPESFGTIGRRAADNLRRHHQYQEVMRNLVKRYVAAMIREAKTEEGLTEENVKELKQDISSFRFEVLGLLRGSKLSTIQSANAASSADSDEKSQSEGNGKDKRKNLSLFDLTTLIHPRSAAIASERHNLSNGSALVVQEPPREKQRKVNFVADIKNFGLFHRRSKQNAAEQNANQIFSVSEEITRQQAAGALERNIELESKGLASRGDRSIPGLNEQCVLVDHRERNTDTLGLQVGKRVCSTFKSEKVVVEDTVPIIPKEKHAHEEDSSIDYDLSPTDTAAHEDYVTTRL
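System – HEK293 cells stably co-expressing mouse TRPC4beta and mu-opioid receptor · Signal – Fluo4 calcium-sensitive dye fluorescence, kinetic, 1 Hz baseline · Benchmarks – buffer (low) and maximal DAMGO (high) · Read-out – B score of integrated fluorescence ratio per well · Incubation – dye loading 45 min room temperature, 110 s kinetic read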
TRPC4 inh = inhibitors of mouse TRPC4 channel | HEK293 TRPC4beta/mu-opioid, DAMGO-evoked Fluo4 calcium flux; active compounds read low | B-score at 10 µM | Q9QUQ5 | AID 2247 | actives 0.39% (n = 300,000);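 active = B-score over 3 SD under the library average, no early fluorescence shift, positive overall ratio signal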
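Material: HEK293 cells with stable TRPC4beta plus mu-opioid receptor expression; probe or stimulus: DAMGO in two steps, submaximal then maximal; technique: Fluo4 calcium fluorescence by kinetic imaging, 5 s 1 Hz baseline; measure: integrated fluorescence ratio relative to baseline, converted to per-well B score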
Platelet DG rel = platelet dense granule release activity. AID 1663. actives 0.22% (n = 300,000). inhibition, %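 (compounds screened at 7.5 µM in platelet-rich plasma)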. human platelet-rich plasma, SFLLRN dense granule ATP release, luminescence;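 active = mean replicate score, as percent of positive control, at or above 50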
TRPC6 inhibitor = mouse TRPC6 channel inhibition; HEK293-TRPC6, membrane potential dye, ACh-evoked depolarization; active compounds read low; B-score at 10 µM; actives 1.1% (n = 310,000);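 active = B-score under library mean minus 3 SD, initial fluorescence not abnormally high, positive integrated signal ratio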;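 also: B-score derived from integrated fluorescence ratio over the kinetic read; more negative B-score means stronger inhibition of depolarization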
TRPC4 potent = allosterically enhances the mouse TRPC4 cation channel. Q9QUQ5. HEK293 TRPC4beta/mu-opioid, DAMGO EC20, Fluo-4 Ca2+ flux; active compounds read high. B-score at 10 µM. actives 0.42% (n = 310,000). AID 2227;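 active = B-score of calcium response area above 5 SD of library B-scores, with initial fluorescence ratio within 5 SD of library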
Of the large screens only hits and unclear results are named; the others gave an inactive call.

CC1(C)CC(NC(=O)c2ccncc2)CC(C)(C)N1O	TRPC4 agonist 79
CCOC(=O)c1cnc2c(CC)cccc2c1NCCCN1CCOCC1	none
CC1(c2nnc(-c3ccncc3)o2)CC(c2ccc([N+](=O)[O-])cc2)=NO1 (configuration not stated)	none
Cc1cc(NC(=O)c2ccc3c(c2)OCO3)ccc1NC(=O)c1ccco1	Platelet DG rel 75
Cc1ccc(S(=O)(=O)N2CCCC2C(=O)O)cc1 (configuration not stated)	Platelet DG rel 82.6
CCCCN(C)CCCNC(=O)c1ccc2c(c1)NC(=O)C(N1CCOCC1)S2 (configuration not stated)	TRPC4 potent 12
COc1ccc(-c2nn(-c3ccccc3C)cc2CNC(C)Cn2cncn2)cc1F (configuration not stated)	none
O=C(CSc1nc(=O)n2ccccc2n1)N1CCCc2ccccc21	none
NCCNc1ccc([N+](=O)[O-])cc1	TRPC4 agonist 62
COc1ccc(C(O)(C(C)C)C(CN2CCOCC2)c2ccc(Cl)cc2)cc1 (configuration not stated)	TRPC4 potent 12
Cc1cc(N2CCN(c3ccc([N+](=O)[O-])c4cccnc34)CC2)c2ccccc2n1	none
O=C(CN1CCN(Cc2ccc(Cl)cc2)CC1)N1CCc2ccccc21	none
CCOP(=O)(c1ccccc1)c1nc(-c2ccccc2Cl)oc1N1CCCCC1 (configuration not stated)	TRPC4 potent 17
O=S(=O)(c1cccs1)N1CCN(c2ccccc2Cl)CC1	none
COc1ccc(C(CNCC(O)COc2c(C)ccc(C)c2C)N(C)C)cc1 (configuration not stated)	TRPC4 agonist 68
Cc1cc(C)n(CC(=O)NC2CCCN(Cc3ccc(Cl)cc3)C2)n1 (configuration not stated)	TRPC4 agonist 50
Cc1ccc(-c2nn(-c3ccccc3)cc2CO)cc1	none
O=C(O)CNC(=O)c1ccc(NC(=O)/C(=C/c2ccccc2)NC(=O)c2ccco2)cc1	none
OCCN1CCN(CC(O)COc2ccc(Cl)cc2)CC1 (configuration not stated)	Platelet DG rel 50
CC(C)COc1ccc(C(=O)Nc2ccc(NC(=O)c3ccco3)c(Cl)c2)cc1	Platelet DG rel 50
COc1ccc(C(=O)O/N=C(\N)c2ccccc2)cc1	Platelet DG rel 67
COc1ccc(C(CCNCc2ccc(OC(C)C)cc2)C(C)C)cc1 (configuration not stated)	none
Cc1ccc(S(=O)(=O)n2cnc3cc([N+](=O)[O-])ccc32)cc1C	none
O=C(Nc1ccc2c(c1)CCC2)c1ccc(Cl)nc1	TRPC4 inh -6
Cc1n[nH]c(C)c1CCCCOc1ccccc1F	TRPC4 inh -6 (no result: Platelet DG rel)
Cc1cccc(C(=O)NCCN(C)C)c1	TRPC4 agonist 73
CCCCNc1nc(=S)[nH]c2cc(OC)c(OC)cc12	TRPC4 inh -8
CCCc1ccc(OCc2ccc(C(=O)N3CCSCC3)o2)cc1	TRPC4 potent 20
O=C(CC1S/C(=N\S(=O)(=O)c2ccccc2)N(c2ccccc2)C1=O)Nc1ccc(F)cc1 (configuration not stated)	TRPC4 potent 10
CN(Cc1nccn1C)C(=O)c1ccc2nc(Cc3ccccc3F)oc2c1	none
Cc1cc(NC(=O)CSCC(=O)OC(C)C(=O)N(C)Cc2ccccc2)no1 (configuration not stated)	none
CCOc1ccc(NC(=O)c2c[nH]n3c(=O)cc(C4CCN(C(=O)OC(C)(C)C)CC4)nc23)cc1	TRPC4 inh -7
Cc1cc(Nc2ccccc2)nc(NCc2ccccc2)n1	TRPC4 inh -6
N#CCCn1cc(C(=O)Nc2ccccn2)c(-c2ccccc2)n1	none
NC(=O)NC(=O)COC(=O)/C=C/c1cccc(Br)c1	none
CN1CCN(C2=Nc3cc(F)ccc3Cc3ccccc32)CC1	TRPC6 inhibitor -5.2
O=c1[nH]ncc(N2CCCC2)c1Cl	none
COc1ccccc1CC(=O)N1CCN(C(=O)c2ccco2)CC1	none
CCOC(=O)c1cnc(-n2nc(C)cc2C)nc1NC1CCCCC1	TRPC4 potent 18
Cc1cc(Nc2ccc(Cl)cc2)nc(NCc2ccccc2)n1	none
COc1cccc(OC)c1C(=O)NCCc1ccccc1	none
CCOC(=O)c1c(CSC(=N)N)n(-c2ccccc2)c2cc(Br)c(OC(C)=O)cc12	TRPC4 potent 14
O=C1c2ccccc2C(=O)N1OS(=O)(=O)c1ccc(F)cc1	Platelet DG rel 60
COc1ccc(C(O)(CCc2ccccc2)CCN2CCCCC2)cc1 (configuration not stated)	none
N=C1C(c2nc3ccccc3s2)=C(O)CN1Cc1ccccc1	none
C=CCNC(=S)N1CCN(c2ncc(C(F)(F)F)cc2Cl)CC1	TRPC4 potent 11
CCOC(=O)N1CCN(Cc2nc3c(c(=O)n(C)c(=O)n3C)n2Cc2cccc3ccccc23)CC1	Platelet DG rel 73
NC(=O)C[n+]1cccc(CNC(=O)c2ccc(OC(F)F)cc2)c1	none
COC(=O)c1ccc(CNC(=O)COC(=O)CCN2C(=O)C3CC=CCC3C2=O)cc1 (configuration not stated)	none
O=C(CN1CC[n+]2c(-c3ccccc3)csc21)c1ccc(Br)cc1	none
COC(=O)CS(=O)(=O)c1ccc2c(c1)CC(=O)N2	Platelet DG rel 64
Cc1ccc(N(Cc2ccccc2)C(=O)c2cc(S(=O)(=O)N3CCOCC3)ccc2C)cc1	none
CCOc1ccc(OCC(=O)Nc2nccs2)cc1	Platelet DG rel 69
CC(C)(C)NC(=O)C(c1ccccn1)N(C(=O)c1csnn1)C1CCCC1 (configuration not stated)	none
Cc1ccc(C2N(c3ccc(Cl)c(Cl)c3)C(=O)C3CCCN32)o1 (configuration not stated)	TRPC4 agonist 122, TRPC4 potent 15
CCc1cc(C(=O)NCCN(C)C)cs1	TRPC4 agonist 78
CCc1nnc(NC(=O)CCC(=O)NCCc2ccccc2)s1	none
Cc1ccc2oc(=O)c3cnn(CC(=O)NC4CCN(Cc5ccccc5)CC4)c3c2c1	TRPC4 agonist 107
Cc1cccc(Oc2nc3ccccn3c(=O)c2/C=C(\C#N)C(=O)NC2CCS(=O)(=O)C2)c1C (configuration not stated)	Platelet DG rel 57
CCCNC(=S)Nc1ccc(Cl)cc1Cl	none
